A value given as a limit tells only on which side of the number the result lay.

The species named for the first experiment is Rattus norvegicus. Nature of the experiment: Inhibitory concentration against uptake of [3H]NE into chopped cerebral cortical tissue from rat brain.
Details: not given
Format: functional, organism-based. Summed up: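 Chopped rat cerebral cortex preincubated 10 min at 37 °C in physiological salt solution (95% O2-5% CO2) with drug at 10^-8 to 10^-3 M. [3H]NE then added to 10^-7 M final. Uptake stopped by centrifugation. Tissue ethanol extract and medium counted by scintillation. Inhibition taken as % of control; 3-4 experiments.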
As a reminder, the IC50 is the concentration needed to halve the response being measured. A lower IC50 goes with greater potency in that assay. `NC1CC2CCC1c1ccccc12` (stereo in doubt; 1a) registered an IC50 of 0.8 µM.

Compound `CNC1CC2CCC1c1ccccc12` (stereo in doubt; 1b) displayed a concentration for half-maximal inhibition (IC50) of 0.8 µM.

In the case of `NC1CC2CCC1c1ccccc12` (stereo in doubt; 2a), the IC50 amounted to 39 µM. This IC50 lies about 49-fold higher than the previous one.

Compound `CNC1CC2CCC1c1ccccc12` (stereo in doubt; 2b) yielded an IC50 of 48 µM.

For the compound `CNC1CC2CC1c1ccccc12` (stereo in doubt; 3b), it took 1.8 µM to reach half-maximal inhibition (IC50).

`CNC1CC2CC1c1ccccc12` (stereo in doubt; 4b) gave an IC50 of 369 µM.

The experiment is the same for the next values; noted with them: Rattus norvegicus, Brain.
For the compound `N[C@H]1CC2C[C@@H]1c1ccccc12`, the IC50 was 100 µM.

Consider `N[C@@H]1CC2C[C@@H]1c1ccccc12`, for which the IC50 was 1.1 µM.

Regarding `C[C@H](N)Cc1ccccc1` [DEXTROAMPHETAMINE], the IC50 was 0.2 µM.

Regarding `C[C@@H](N)Cc1ccccc1` [LEVAMFETAMINE], the IC50 stood at 0.5 µM.

The species named for the next experiment is Rattus norvegicus. As to the kind of experiment: Effective concentration was measured for the release of accumulated [3H]NE from chopped cortex of rat. The class given is functional, organism-based.
Details: not given
Summed up:
(§1)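 Chopped rat cortex (NE) or corpus striatum (DA) from untreated rats loaded with 10^-6 M [3H]NE or [3H]dopamine, then washed. Exposed to drug (10^-7 to 10^-3 M) for 30 min, then centrifuged. Amines separated from deaminated metabolites on Dowex 50 Na+ and counted by scintillation with recovery correction. Release = % of total label found in medium. EC50 = half-maximal concentration; 3-4 experiments.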
For orientation: EC50 means the midpoint of the concentration-response curve. Higher therefore signals a less potent agent. In turn, `NC1CC2CCC1c1ccccc12` (stereo in doubt; 1a) showed an EC50 of 147 µM.

Regarding `CNC1CC2CCC1c1ccccc12` (stereo in doubt; 1b), the response was half-maximal at 178 µM (EC50).

For the compound `NC1CC2CCC1c1ccccc12` (stereo in doubt; 2a), the EC50 amounted to 1000 µM.

`CNC1CC2CCC1c1ccccc12` (stereo in doubt; 2b) gave an EC50 greater than 1000 µM.

`CNC1CC2CC1c1ccccc12` (stereo in doubt; 3b) had an EC50 of 450 µM.

As for `CNC1CC2CC1c1ccccc12` (stereo in doubt; 4b), the EC50 is greater than 1000 µM.

The same experiment, now with this note: Rattus norvegicus.
Take `N[C@H]1CC2C[C@@H]1c1ccccc12`: the EC50 is 630 µM.

In turn, `N[C@@H]1CC2C[C@@H]1c1ccccc12` showed an EC50 of 16 µM.

For the compound `C[C@H](N)Cc1ccccc1` [DEXTROAMPHETAMINE], the half-maximal effective concentration (EC50) turned out to be 0.8 µM.

On to `C[C@@H](N)Cc1ccccc1` [LEVAMFETAMINE], for which the EC50 came to 1.7 µM. This EC50 lies about 2.1-fold higher than the previous one.

The species named for a further experiment is Rattus norvegicus. As to the kind of experiment: Effective concentration was measured for the release of accumulated [3H]dopamine from chopped striatum of rat. The class given is functional, organism-based.
Details: not given
The essentials:
as §1
For `NC1CC2CCC1c1ccccc12` (stereo in doubt; 1a), it took 192 µM to reach a half-maximal effect (EC50).

As for `CNC1CC2CCC1c1ccccc12` (stereo in doubt; 1b), the EC50 came out at 185 µM. The EC50 values of the last two compounds are within 1.5-fold of each other.

`NC1CC2CCC1c1ccccc12` (stereo in doubt; 2a): the EC50 was 681 µM.

`CNC1CC2CCC1c1ccccc12` (stereo in doubt; 2b) showed an EC50 greater than 1000 µM.

`CNC1CC2CC1c1ccccc12` (stereo in doubt; 3b) registered an EC50 of 271 µM.

On to `CNC1CC2CC1c1ccccc12` (stereo in doubt; 4b), for which the EC50 was greater than 1000 µM.

Staying with this experiment, now noted: Rattus norvegicus.
For `N[C@H]1CC2C[C@@H]1c1ccccc12`, the midpoint of the response, the EC50, lay at 794 µM.

`N[C@@H]1CC2C[C@@H]1c1ccccc12` yielded a half-maximal effective concentration (EC50) of 185 µM.

In turn, `C[C@H](N)Cc1ccccc1` [DEXTROAMPHETAMINE] yielded a concentration for a half-maximal effect (EC50) of 11 µM.

Consider `C[C@@H](N)Cc1ccccc1` [LEVAMFETAMINE], for which the response was half-maximal at 61 µM (EC50).

For the origin of these results see ChEMBL document CHEMBL1121447, “Pronounced pharmacological differences arising from minor structural changes in conformationally defined amphetamine analogues. Comparative evaluation of endo- and exo-2-amino- and endo- and exo-2-(methylamino)benzobicyclo[2.2.1]heptene and -benzobicylco[2.2.2]octene analogues. Conformationally …” (J Med Chem, 1980).
